Values after ≈ are worked out from the molar mass of the structure shown.
Tests used:
[1] = molecular target: T1, C-C chemokine receptor type 4 (Homo sapiens, UniProt P51679); experiment: Antagonist activity at CCR4 receptor in human whole blood assessed as F-actin polymerization after 30 mins by FACS-based flow cytometric analysis; conditions: for Kb: read-out: pA2 (converted)
T1 sequence (P51679 whole entry): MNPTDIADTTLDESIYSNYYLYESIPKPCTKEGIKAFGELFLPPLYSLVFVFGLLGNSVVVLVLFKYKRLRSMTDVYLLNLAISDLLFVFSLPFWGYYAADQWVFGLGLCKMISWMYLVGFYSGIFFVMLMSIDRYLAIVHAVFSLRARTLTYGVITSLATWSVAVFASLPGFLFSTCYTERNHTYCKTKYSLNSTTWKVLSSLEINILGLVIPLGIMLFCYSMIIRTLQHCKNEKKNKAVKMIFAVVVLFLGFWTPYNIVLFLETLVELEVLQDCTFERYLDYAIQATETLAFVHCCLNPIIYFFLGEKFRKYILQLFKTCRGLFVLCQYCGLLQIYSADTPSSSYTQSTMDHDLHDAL

[2] = Kinetic solubility of the compound by chemiluminescent nitrogen detection assay; format: physicochemical; conditions: for solubility kinetic: read-out: Kinetic_solubility
[3] = Lipophilicity, log D of the compound by chromatographic analysis; format: physicochemical
Procedure, shortened: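 Chromatographic log D measured at pH 7.4.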

[4] = molecular target: T1, C-C chemokine receptor type 4; experiment: Antagonist activity at human recombinant CCR4 receptor expressed in CHO cell membranes by [35S]GTPgammaS binding assay; format: functional
[5] = Dissociation constant, pKa of the compound; format: physicochemical
[6] = Plasma protein binding in human by equilibrium dialysis technique; format: ADME, cell-free; conditions: read-out: PPB (converted)
Procedure, shortened: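 Rapid equilibrium dialysis in CD rat, beagle dog or human plasma, with compound at a nominal 1 μg/mL; n = 3.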

[7] = Volume of distribution at steady state in Beagle dog at 0.5 mg/kg, iv; format: ADME, organism-based, Canis lupus familiaris; design: dose 0.5 mg/kg, route intravenous; conditions: beagle, in vivo, read-out: Vdss
[8] = Oral bioavailability in Beagle dog at 1 mg/kg; format: ADME, organism-based, Canis lupus familiaris; conditions: in vivo
[9] = Volume of distribution at steady state in CD rat at 1 mg/kg, iv and 1 mg/kg, po; format: ADME, organism-based; conditions: in vivo, read-out: Vdss
Procedure, shortened: (§1)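 CD rat pharmacokinetics, with compounds given as solutions in DMSO–PEG200–H₂O (5:45:50); one analogue used a 10:40:50 ratio.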

[10] = Oral bioavailability in CD rat at 1 mg/kg; format: ADME, organism-based; conditions: in vivo; procedure, shortened: as §1
in vivo [11] = conditions: CD, rat, iv, 1 mg/kg
in vivo [12] = conditions: CD, rat, iv, 1 mg/kg; remark: listed apart in the source
in vivo [13] = conditions: beagle, dog, iv, 0.5 mg/kg
in vivo [14] = conditions: beagle, dog, iv, 0.5 mg/kg; remark: listed apart in the source

COc1cccc2c1c(NS(=O)(=O)c1ccc(Cl)s1)nn2Cc1cccc(CNC(=O)C2COC2)c1
Kb [1]: 1000 nM | solubility kinetic [2]: ≥ 173 µg/mL | chromatographic logD [3]: 4 | IC50 [4]: 20 nM

COc1c(F)ccc2c1c(NS(=O)(=O)c1ccc(Cl)s1)nn2Cc1cccc(CNC(=O)C(C)(C)O)c1
Kb [1]: 631 nM | solubility kinetic [2]: ≥ 174 µg/mL | chromatographic logD [3]: 4.1 | IC50 [4]: 39.8 nM

COc1cccc2c1c(NS(=O)(=O)c1ccc(Cl)s1)nn2Cc1cc(CNC(C)=O)ccn1
Kb [1]: > 10000 nM | solubility kinetic [2]: ≥ 141 µg/mL | chromatographic logD [3]: 2.6 | IC50 [4]: 158 nM

COc1cccc2c1c(NS(=O)(=O)c1ccc(Cl)s1)nn2Cc1cccc(CNC(=O)C2COCCN2C)c1 (single isomer, unassigned; isomer A)
pA2 [1]: 6.6 | Kinetic_solubility [2]: >= 203 ug ml-1 | pIC50 ([4]; cho): 8.2

COc1cccc2c1c(NS(=O)(=O)c1ccc(Cl)s1)nn2Cc1cccc(CNC(C)=O)c1
pKa [5]: 6.6 | fraction unbound [6]: 0.005 | solubility kinetic [2]: ≥ 124 µg/mL | Vd [7]: 3.2 L/kg | chromatographic logD [3]: 4.1 | bioavailability [8]: 49%

COc1cccc2c1c(NS(=O)(=O)c1ccc(Cl)s1)nn2Cc1cccc(CNC(=O)C2CCCO2)c1 (stereo not drawn)
Kb [1]: 794 nM | solubility kinetic [2]: ≥ 153 µg/mL | chromatographic logD [3]: 4.9 | IC50 [4]: 39.8 nM

CC(=O)NCc1cccc(Cn2nc(NS(=O)(=O)c3ccc(Cl)s3)c3c(C(F)F)cccc32)c1
pKa [5]: 5.6 | Kb [1]: 7940 nM | solubility kinetic [2]: ≥ 188 µg/mL | chromatographic logD [3]: 3.7 | IC50 [4]: 100 nM

COc1cccc2c1c(NS(=O)(=O)c1ccc(Cl)s1)nn2Cc1cccc(CNC(=O)C2COCCN2C)c1 (single isomer, unassigned; isomer B)
Vd [9]: 1 L/kg | bioavailability [10]: 68% | Kb [1]: 251 nM | fraction unbound [6]: 0.014 | solubility kinetic [2]: ≥ 180 µg/mL | clearance (in vivo [11]): 24 mL/min/kg | half-life (in vivo [12]): 1.3 h | Vd [7]: 5.7 L/kg | clearance (in vivo [13]): 22 mL/min/kg | chromatographic logD [3]: 4.4 | half-life (in vivo [14]): 2.6 h | IC50 [4]: 6.31 nM

COc1cccc2c1c(NS(=O)(=O)c1cccc(Cl)c1Cl)nn2Cc1cccc(CNC(=O)C(C)(C)O)c1
pKa [5]: 6.82 | solubility kinetic [2]: 157 µg/mL (≈ 272 µM) | chromatographic logD [3]: 4.7 | IC50 [4]: 398 nM

COc1cccc2c1c(NS(=O)(=O)c1ccc(Cl)s1)nn2Cc1cccc(CNC(=O)C(C)(C)N)c1
Vd [9]: 0.84 L/kg | bioavailability [10]: 29% | Kb [1]: 141 nM | fraction unbound [6]: 0.04 | solubility kinetic [2]: ≥ 180 µg/mL | clearance (in vivo [11]): 15 mL/min/kg | half-life (in vivo [12]): 1.3 h | Vd [7]: 5 L/kg | clearance (in vivo [13]): 18 mL/min/kg | chromatographic logD [3]: 3.3 | half-life (in vivo [14]): 2.4 h | IC50 [4]: 15.8 nM

CC(=O)NCc1cccc(Cn2nc(NS(=O)(=O)c3ccc(Cl)s3)c3ccccc32)c1
pKa [5]: 5.93 | solubility kinetic [2]: ≥ 117 µg/mL | chromatographic logD [3]: 3.3 | IC50 [4]: 251 nM

COc1cccc2c1c(NS(=O)(=O)c1ccc(Cl)s1)nn2Cc1cccc(CNC(=O)C2CCO2)c1 (stereo not drawn)
solubility kinetic [2]: 124 µg/mL (≈ 227 µM) | chromatographic logD [3]: 4.5 | IC50 [4]: 31.6 nM

COc1cccc2c1c(NS(=O)(=O)c1ccc(Cl)s1)nn2Cc1ccnc(CNC(C)=O)c1
solubility kinetic [2]: ≥ 161 µg/mL | chromatographic logD [3]: 2.5 | IC50 [4]: 100 nM

COc1ccc(COc2nc(Br)cnc2NS(=O)(=O)c2ccc(C)cc2)cc1OCCN(C)C
chromatographic logD [3]: 2.9

COc1cccc2c1c(NS(=O)(=O)c1ccc(Cl)s1)nn2Cc1cccc(CNC(=O)[C@H]2COCCN2)c1
Kb [1]: 562 nM | solubility kinetic [2]: ≥ 250 µg/mL | chromatographic logD [3]: 3.9 | IC50 [4]: 25.1 nM

COc1cc(F)cc2c1c(NS(=O)(=O)c1ccc(Cl)s1)nn2Cc1cccc(CNC(C)=O)c1
Kb [1]: 1000 nM | solubility kinetic [2]: ≥ 161 µg/mL | chromatographic logD [3]: 4.1 | IC50 [4]: 39.8 nM

CC(=O)NCc1cccc(Cn2nc(NS(=O)(=O)c3ccc(Cl)s3)c3c(CO)cccc32)c1
pKa [5]: 5.66 | Kb [1]: 1000 nM | solubility kinetic [2]: ≥ 113 µg/mL | chromatographic logD [3]: 2.6 | IC50 [4]: 6.31 nM

CC(=O)NCc1cccc(Cn2nc(NS(=O)(=O)c3ccc(Cl)s3)c3c(C(C)(C)O)cccc32)c1
pKa [5]: 5.46 | solubility kinetic [2]: ≥ 159 µg/mL | chromatographic logD [3]: 2.9 | IC50 [4]: 100 nM

O=C([C@H]1CCCCN1)N1CCN(c2nc(NCc3ccc(Cl)cc3Cl)c3cccnc3n2)CC1
chromatographic logD [3]: 2.9

COc1c(F)ccc2c1c(NS(=O)(=O)c1ccc(Cl)s1)nn2Cc1cccc(CNC(C)=O)c1
Kb [1]: 3160 nM | solubility kinetic [2]: ≥ 199 µg/mL | chromatographic logD [3]: 4.1 | IC50 [4]: 12.6 nM

COc1cccc2c1c(NS(=O)(=O)c1ccc(Cl)s1)nn2Cc1cccc(CNC(=O)[C@@H]2COCCN2)c1
Vd [9]: 0.78 L/kg | bioavailability [10]: 32% | Kb [1]: 79.4 nM | fraction unbound [6]: 0.018 | solubility kinetic [2]: ≥ 212 µg/mL | clearance (in vivo [11]): 18 mL/min/kg | half-life (in vivo [12]): 1.2 h | Vd [7]: 3 L/kg | clearance (in vivo [13]): 41 mL/min/kg | chromatographic logD [3]: 3.9 | half-life (in vivo [14]): 2.6 h | bioavailability [8]: 39% | IC50 [4]: 15.8 nM

CC(=O)NCc1cccc(Cn2nc(NS(=O)(=O)c3ccc(Cl)s3)c3c(C#N)cccc32)c1
pKa [5]: 5.4 | solubility kinetic [2]: ≥ 155 µg/mL | chromatographic logD [3]: 2.5 | IC50 [4]: 316 nM

CC(=O)NCc1cccc(Cn2nc(NS(=O)(=O)c3ccc(Cl)s3)c3c(C(C)O)cccc32)c1 (stereo not drawn)
Vd [9]: 3.5 L/kg | bioavailability [10]: 35% | pKa [5]: 5.62 | Kb [1]: 501 nM | solubility kinetic [2]: ≥ 208 µg/mL | clearance (in vivo [11]): 13 mL/min/kg | half-life (in vivo [12]): 3.7 h | chromatographic logD [3]: 2.7 | IC50 [4]: 20 nM

CC(=O)NCc1cccc(Cn2nc(NS(=O)(=O)c3ccc(Cl)s3)c3c(O)cccc32)c1
Vd [9]: 1.2 L/kg | bioavailability [10]: 12% | pKa [5]: 6.12 | Kb [1]: 794 nM | solubility kinetic [2]: ≥ 166 µg/mL | clearance (in vivo [11]): 19 mL/min/kg | half-life (in vivo [12]): 1.2 h | chromatographic logD [3]: 2.9 | IC50 [4]: 12.6 nM

CC(=O)NCc1cccc(Cn2nc(NS(=O)(=O)c3ccc(Cl)s3)c3c(Cl)cccc32)c1
pKa [5]: 6.03 | Kb [1]: 6310 nM | solubility kinetic [2]: ≥ 226 µg/mL | chromatographic logD [3]: 3.8 | IC50 [4]: 31.6 nM

COc1cccc2c1c(NS(=O)(=O)c1ccc(Cl)s1)nn2Cc1cccc(CNC2COC2)c1
solubility kinetic [2]: 122 µg/mL (≈ 235 µM) | chromatographic logD [3]: 4.3 | IC50 [4]: 251 nM

CC(=O)NCc1cccc(Cn2nc(NS(=O)(=O)c3ccc(Cl)s3)c3c(C(C)=O)cccc32)c1
solubility kinetic [2]: 57 µg/mL (≈ 110 µM) | chromatographic logD [3]: 4.8 | IC50 [4]: 100 nM

COc1cccc2c1c(NS(=O)(=O)c1ccc(Cl)s1)nn2Cc1cccc(CNC(=O)C2CCOCC2)c1
Kb [1]: 501 nM | solubility kinetic [2]: ≥ 193 µg/mL | chromatographic logD [3]: 4.4 | IC50 [4]: 31.6 nM

CN[C@H](C)C(=O)NCc1cccc(Cn2nc(NS(=O)(=O)c3ccc(Cl)s3)c3c(OC)cccc32)c1
Vd [9]: 0.79 L/kg | bioavailability [10]: 19% | Kb [1]: 200 nM | fraction unbound [6]: 0.054 | solubility kinetic [2]: 191 µg/mL (≈ 348 µM) | clearance (in vivo [11]): 17 mL/min/kg | half-life (in vivo [12]): 0.8 h | Vd [7]: 6 L/kg | clearance (in vivo [13]): 17 mL/min/kg | chromatographic logD [3]: 3.1 | half-life (in vivo [14]): 5.9 h | bioavailability [8]: 81% | IC50 [4]: 15.8 nM

COc1ccc(F)c2c1c(NS(=O)(=O)c1ccc(Cl)s1)nn2Cc1cccc(CNC(C)=O)c1
solubility kinetic [2]: ≥ 177 µg/mL | chromatographic logD [3]: 4 | IC50 [4]: 79.4 nM

COc1cccc2c1c(NS(=O)(=O)c1cccc(Cl)c1)nn2Cc1cccc(CNC(=O)C(C)(C)O)c1
pKa [5]: 7.06 | solubility kinetic [2]: ≥ 198 µg/mL | chromatographic logD [3]: 4.5 | IC50 [4]: 50.1 nM

CC(=O)NCc1cccc(Cn2nc(NS(=O)(=O)c3ccc(Cl)s3)c3c(F)cccc32)c1
pKa [5]: 5.62 | Kb [1]: 5010 nM | solubility kinetic [2]: ≥ 139 µg/mL | chromatographic logD [3]: 3 | IC50 [4]: 79.4 nM

COc1cccc2c1c(NS(=O)(=O)c1ccc(C)c(F)c1)nn2Cc1cccc(CNC(=O)C(C)(C)O)c1
pKa [5]: 7.26 | Kb [1]: 1260 nM | solubility kinetic [2]: 36 µg/mL (≈ 66.6 µM) | chromatographic logD [3]: 4.5 | IC50 [4]: 15.8 nM

COc1cccc2c1c(NS(=O)(=O)c1ccc(Cl)s1)nn2Cc1cccc(CNC(C)=O)n1
solubility kinetic [2]: ≥ 182 µg/mL | chromatographic logD [3]: 3 | IC50 [4]: 126 nM

COc1cccc2c1c(NS(=O)(=O)c1ccc(Cl)c(Cl)c1)nn2Cc1cccc(CNC(=O)C(C)(C)O)c1
pKa [5]: 6.76 | solubility kinetic [2]: 76 µg/mL (≈ 132 µM) | chromatographic logD [3]: 5.1 | IC50 [4]: 398 nM
